Results from ChEMBL document CHEMBL1146037, “Design and discovery of a novel dipeptidyl-peptidase IV (CD26)-based prodrug approach” (J Med Chem, 2006).
Calls of active or inactive are those of the source. No cut-off for these calls is given here.

Experiments:
CCRF-CEM [1] = assay: Antiviral activity against HIV2 assessed as inhibition of HIV2-induced cytopathicity in CEM cells; assay type: functional, cell-based
In short: (§1)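 CEM and MT-4 cell cultures infected with HIV-1 or HIV-2, with compounds diluted into culture medium from DMSO stocks. Antiviral activity is read at day 4 post-infection and reported as EC50.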

Dipeptidyl peptidase 4 [2] = molecular target: T1, Dipeptidyl peptidase 4 (Homo sapiens, UniProt P27487); assay: Conversion of prodrug to parent drug NAP-TSAO-T catalyzed by CD26 after 1 hr; assay type: ADME; set-up: concentration or dose not given beside the values
CCRF-CEM [3] = assay: Antiviral activity against HIV1 assessed as inhibition of HIV1-induced cytopathicity in CEM cells; assay type: functional, cell-based; settings: Homo sapiens; in short: as §1
MT4 [4] = assay: Antiviral activity against HIV1 assessed as inhibition of HIV1-induced cytopathicity in MT4 cells; assay type: functional, cell-based; settings: Homo sapiens; in short: as §1
MT4 [5] = assay: Antiproliferative activity against human MT4 cell line; assay type: functional
In short: (§2)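 Cytostatic assay: compounds made up as DMSO stocks and diluted in culture medium. CC50 is the concentration that inhibits MT-4 or CEM cell proliferation by 50%.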

CCRF-CEM [6] = assay: Antiproliferative activity against human CEM cell line; assay type: functional; in short: as §2
[7] = molecular target: Human immunodeficiency virus type 1 reverse transcriptase (Human immunodeficiency virus 1, UniProt Q72547); assay: Inhibition of recombinant HIV1 reverse transcriptase
MT4 [8] = assay: Antiviral activity against HIV2 assessed as inhibition of HIV2-induced cytopathicity in MT4 cells; assay type: functional, cell-based; in short: as §1
Dipeptidyl peptidase 4 [9] = molecular target: T1, Dipeptidyl peptidase 4; assay: Conversion of prodrug to parent drug NAP-TSAO-T catalyzed by CD26 after 4 hrs; assay type: ADME; set-up: concentration or dose not given beside the values
Dipeptidyl peptidase 4 [10] = molecular target: T1, Dipeptidyl peptidase 4; assay: Conversion of prodrug to parent drug NAP-TSAO-T catalyzed by CD26 after 24 hrs; assay type: ADME; set-up: concentration or dose not given beside the values
Homo sapiens = organism: Homo sapiens; assay: Inhibition of human serum-catalyzed prodrug Val-Pro-NAP-TSAO-T conversion to parent drug NAP-TSAO-T; assay type: organism-based
Bos taurus = organism: Bos taurus; assay: Inhibition of bovine serum-catalyzed prodrug Val-Pro-NAP-TSAO-T conversion to parent drug NAP-TSAO-T; assay type: organism-based; settings: cattle
Dipeptidyl peptidase 4 [11] = molecular target: T1, Dipeptidyl peptidase 4; assay: Inhibition of CD26-catalyzed GlyPro-pNA hydrolysis

T1 sequence (P27487 whole entry): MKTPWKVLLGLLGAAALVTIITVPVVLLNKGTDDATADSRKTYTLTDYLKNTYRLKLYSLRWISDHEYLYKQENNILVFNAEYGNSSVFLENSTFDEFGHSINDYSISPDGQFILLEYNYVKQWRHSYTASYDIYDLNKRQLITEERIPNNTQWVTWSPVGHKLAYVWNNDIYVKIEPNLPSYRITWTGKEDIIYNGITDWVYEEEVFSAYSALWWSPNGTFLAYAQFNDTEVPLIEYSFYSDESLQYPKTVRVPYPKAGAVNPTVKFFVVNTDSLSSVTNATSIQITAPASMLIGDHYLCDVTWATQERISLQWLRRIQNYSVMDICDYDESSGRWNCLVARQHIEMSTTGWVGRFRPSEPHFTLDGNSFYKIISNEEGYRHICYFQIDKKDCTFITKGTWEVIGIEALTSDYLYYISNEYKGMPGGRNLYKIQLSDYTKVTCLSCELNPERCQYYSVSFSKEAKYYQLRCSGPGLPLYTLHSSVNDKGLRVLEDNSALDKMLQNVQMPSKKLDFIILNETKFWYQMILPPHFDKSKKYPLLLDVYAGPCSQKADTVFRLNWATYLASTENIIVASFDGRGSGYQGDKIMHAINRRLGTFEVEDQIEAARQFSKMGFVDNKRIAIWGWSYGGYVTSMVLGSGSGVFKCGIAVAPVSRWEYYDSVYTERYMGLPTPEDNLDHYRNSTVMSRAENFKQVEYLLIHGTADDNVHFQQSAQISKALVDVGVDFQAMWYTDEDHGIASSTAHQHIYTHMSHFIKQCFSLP

Compound | Activity (Dipeptidyl peptidase 4 [2]) | EC50 (CCRF-CEM [3]) | IC50 [7] | Activity (Dipeptidyl peptidase 4 [9]) | Activity (Dipeptidyl peptidase 4 [10]) | Inhibition (Homo sapiens) | Inhibition (Bos taurus) | Activity (Dipeptidyl peptidase 4 [11]) | Activity (CCRF-CEM [1]) | EC50 (MT4 [4]) | CC50 (MT4 [5]) | CC50 (CCRF-CEM [6]) | Activity (MT4 [8])
Cc1cn(C2OC(CO[Si](C)(C)C(C)(C)C)C3(OS(=O)(=O)C=C3N)C2O[Si](C)(C)C(C)(C)C)c(=O)n(CCCNC(=O)[C@H](CC(C)C)NC(=O)[C@@H](N)C(C)C)c1=O (some centres not stated) | 0% | 0.19 µM | 4.6 µM | 0% | 0% | – | – | – | inactive | 0.21 µM | 13 µM | 11 µM | inactive
Cc1cn(C2OC(CO[Si](C)(C)C(C)(C)C)C3(OS(=O)(=O)C=C3N)C2O[Si](C)(C)C(C)(C)C)c(=O)n(CCCNC(=O)CNC(=O)[C@@H](N)C(C)C)c1=O (some centres not stated) | 0% | 0.05 µM | 3.8 µM | 0% | 0% | – | – | – | inactive | 0.14 µM | 9.9 µM | 10 µM | inactive
Cc1cn(C2OC(CO[Si](C)(C)C(C)(C)C)C3(OS(=O)(=O)C=C3N)C2O[Si](C)(C)C(C)(C)C)c(=O)n(CCCNC(=O)[C@@H](N)C(C)C)c1=O (some centres not stated) | – | 0.06 µM | 6.7 µM | – | – | – | – | – | inactive | 0.3 µM | 8.2 µM | 9.6 µM | inactive
CC[C@H](C)[C@H](N)C(=O)N1CCCC1 | – | – | – | – | – | > 80% | > 80% | – | – | – | – | – | –
CC[C@H](C)[C@H](N)C(=O)N1CCC[C@H]1C(=O)N[C@H](C(=O)O)[C@@H](C)CC [DIPROTIN A] | – | – | – | – | – | > 80% | > 80% | – | – | – | – | – | –
Cc1cn(C2OC(CO[Si](C)(C)C(C)(C)C)C3(OS(=O)(=O)C=C3N)C2O[Si](C)(C)C(C)(C)C)c(=O)n(CCCNC(=O)[C@@H]2C[C@@H](O)CN2C(=O)[C@@H](N)C(C)C)c1=O (some centres not stated) | 4.1% | 0.4 µM | 16 µM | 18% | 43% | – | – | – | inactive | 0.41 µM | 10 µM | 15 µM | inactive
Cc1cn(C2OC(CO[Si](C)(C)C(C)(C)C)C3(OS(=O)(=O)C=C3N)C2O[Si](C)(C)C(C)(C)C)c(=O)n(CCCNC(=O)[C@@H]2CCCN2C(=O)[C@@H](N)Cc2ccc(O)cc2)c1=O (some centres not stated) | 43% | 0.15 µM | 8.1 µM | 66% | 79% | – | – | – | inactive | 0.14 µM | 11 µM | 10 µM | inactive
Cc1cn(C2OC(CO[Si](C)(C)C(C)(C)C)C3(OS(=O)(=O)C=C3N)C2O[Si](C)(C)C(C)(C)C)c(=O)n(CCCNC(=O)[C@@H]2[C@@H](O)[C@@H](O)CN2C(=O)[C@@H](N)C(C)C)c1=O (some centres not stated) | 0% | 0.35 µM | 4.8 µM | 0% | 0% | – | – | – | inactive | 0.77 µM | 46 µM | 51 µM | inactive
Cc1cn([C@@H]2O[C@H](CO[Si](C)(C)C(C)(C)C)[C@@]3(OS(=O)(=O)C=C3N)[C@H]2O[Si](C)(C)C(C)(C)C)c(=O)n(CCCN)c1=O | – | 0.14 µM | – | – | – | – | – | – | inactive | 0.52 µM | 14 µM | 12 µM | inactive
Cc1cn(C2OC(CO[Si](C)(C)C(C)(C)C)C3(OS(=O)(=O)C=C3N)C2O[Si](C)(C)C(C)(C)C)c(=O)n(CCCNC(=O)[C@H](C)NC(=O)[C@@H](N)C(C)C)c1=O (some centres not stated) | 0% | 0.08 µM | 5.4 µM | 6.5% | 35% | – | – | – | inactive | 0.23 µM | 22 µM | 11 µM | inactive

More lines, main results first:

Activity (Dipeptidyl peptidase 4 [2]) | EC50 (CCRF-CEM [3]) | IC50 [7] | Activity (Dipeptidyl peptidase 4 [9]) | Activity (Dipeptidyl peptidase 4 [10]) | Inhibition (Homo sapiens) | Inhibition (Bos taurus) | Activity (Dipeptidyl peptidase 4 [11]) | Compound | Activity (CCRF-CEM [1]) | EC50 (MT4 [4]) | CC50 (MT4 [5]) | CC50 (CCRF-CEM [6]) | Activity (MT4 [8])
0% | 0.09 µM | 6.8 µM | 0% | 0% | – | – | – | Cc1cn(C2OC(CO[Si](C)(C)C(C)(C)C)C3(OS(=O)(=O)C=C3N)C2O[Si](C)(C)C(C)(C)C)c(=O)n(CCCNC(=O)[C@H](Cc2ccccc2)NC(=O)[C@@H](N)C(C)C)c1=O (some centres not stated) | inactive | 0.26 µM | 14 µM | 10 µM | inactive
– | 0.1 µM | – | 37% | 58% | – | – | – | Cc1cn(C2OC(CO[Si](C)(C)C(C)(C)C)C3(OS(=O)(=O)C=C3N)C2O[Si](C)(C)C(C)(C)C)c(=O)n(CCCNC(=O)[C@@H]2CCCN2C(=O)[C@@H](N)Cc2ccccc2)c1=O (some centres not stated) | inactive | 0.2 µM | 19 µM | 14 µM | inactive
– | 0.16 µM | 4.7 µM | 85% | 99% | – | – | – | Cc1cn(C2OC(CO[Si](C)(C)C(C)(C)C)C3(OS(=O)(=O)C=C3N)C2O[Si](C)(C)C(C)(C)C)c(=O)n(CCCNC(=O)[C@@H]2CCCN2C(=O)[C@@H](N)CCCCN)c1=O (some centres not stated) | inactive | – | 87 µM | 47 µM | inactive
– | 1.1 µM | 7.2 µM | 7.9% | 30% | – | – | – | Cc1cn(C2OC(CO[Si](C)(C)C(C)(C)C)C3(OS(=O)(=O)C=C3N)C2O[Si](C)(C)C(C)(C)C)c(=O)n(CCCNC(=O)[C@@H]2CCCN2C(=O)[C@@H](N)CC(=O)O)c1=O (some centres not stated) | inactive | 1.2 µM | 69 µM | ≥ 125 µM | inactive
0% | 0.09 µM | 22 µM | 2.2% | 4.2% | – | – | – | Cc1cn(C2OC(CO[Si](C)(C)C(C)(C)C)C3(OS(=O)(=O)C=C3N)C2O[Si](C)(C)C(C)(C)C)c(=O)n(CCCNC(=O)[C@H]2CCCN2C(=O)[C@@H](N)C(C)C)c1=O (some centres not stated) | inactive | 0.49 µM | 22 µM | 11 µM | inactive
5% | 0.2 µM | 13 µM | 20% | 58% | – | – | – | Cc1cn(C2OC(CO[Si](C)(C)C(C)(C)C)C3(OS(=O)(=O)C=C3N)C2O[Si](C)(C)C(C)(C)C)c(=O)n(CCCNC(=O)[C@@H]2CCCN2C(=O)CN)c1=O (some centres not stated) | inactive | 0.39 µM | 13 µM | 51 µM | inactive
– | 0.07 µM | 4.4 µM | – | – | – | – | – | Cc1cn(C2OC(CO[Si](C)(C)C(C)(C)C)C3(OS(=O)(=O)C=C3N)C2O[Si](C)(C)C(C)(C)C)c(=O)n(CCCNC(=O)[C@@H](NC(=O)[C@@H]2CCCN2C(=O)[C@@H](N)C(C)C)C(C)C)c1=O (some centres not stated) | inactive | 0.22 µM | 11 µM | 11 µM | inactive
– | 0.37 µM | 4 µM | 27% | 73% | – | – | – | Cc1cn(C2OC(CO[Si](C)(C)C(C)(C)C)C3(OS(=O)(=O)C=C3N)C2O[Si](C)(C)C(C)(C)C)c(=O)n(CCCNC(=O)[C@@H]2CCCN2C(=O)[C@@H](N)CC(N)=O)c1=O (some centres not stated) | inactive | 0.59 µM | 22 µM | 25 µM | inactive
– | 0.26 µM | – | 48% | 92% | – | – | – | Cc1cn(C2OC(CO[Si](C)(C)C(C)(C)C)C3(OS(=O)(=O)C=C3N)C2O[Si](C)(C)C(C)(C)C)c(=O)n(CCCNC(=O)[C@@H]2CCCN2C(=O)[C@@H](N)CCC(=O)O)c1=O (some centres not stated) | inactive | 0.49 µM | 64 µM | 30 µM | inactive
– | 0.42 µM | – | 81% | 88% | – | – | – | Cc1cn(C2OC(CO[Si](C)(C)C(C)(C)C)C3(OS(=O)(=O)C=C3N)C2O[Si](C)(C)C(C)(C)C)c(=O)n(CCCNC(=O)[C@@H]2CCCN2C(=O)[C@H](C)N)c1=O (some centres not stated) | inactive | 0.3 µM | 20 µM | 19 µM | inactive
– | 0.09 µM | 28 µM | 0% | 0% | – | – | – | Cc1cn(C2OC(CO[Si](C)(C)C(C)(C)C)C3(OS(=O)(=O)C=C3N)C2O[Si](C)(C)C(C)(C)C)c(=O)n(CCCNC(=O)[C@@H]2C[C@@H](OCc3ccccc3)CN2C(=O)[C@@H](N)C(C)C)c1=O (some centres not stated) | inactive | 0.27 µM | 2 µM | 2.1 µM | inactive
0% | – | – | 0% | 0% | – | – | Not Active | Cc1cn(C2OC(CO[Si](C)(C)C(C)(C)C)C3(OS(=O)(=O)C=C3N)C2O[Si](C)(C)C(C)(C)C)c(=O)n(CCCNC(=O)[C@@H]2CCCN2C(=O)[C@@H](NC(=O)OCc2ccccc2)C(C)C)c1=O (some centres not stated) | – | – | – | – | –
